Assay results of several laboratories.
Compare with care: the assays were run in different laboratories.
PKN1: Serine/threonine-protein kinase N1 (PKN1, Homo sapiens, UniProt Q16512)
MAOB: Amine oxidase [flavin-containing] B (MAOB, Homo sapiens, UniProt P27338)
HRH1: Histamine H1 receptor (HRH1, Homo sapiens, UniProt P35367)
CA9: Carbonic anhydrase 9 (CA9, Homo sapiens, UniProt Q16790)
PADI4: Protein-arginine deiminase type-4 (PADI4, Homo sapiens, UniProt Q9UM07)

SMILES | target | test | test system | conditions | quantity | value
Nc1nc(N)c2nc(-c3cccc(O)c3)c(-c3cccc(O)c3)nc2n1 | PKN1 | enzyme activity, inhibitor | – | 1 µM | activity vs control | 79%
O=C(Nc1ccc([N+](=O)[O-])cc1[N+](=O)[O-])c1ccccc1O | MAOB | enzyme activity, inhibitor | – | 1 µM, 20 min | inhibition | 18%
CN1CCN(C2c3ccccc3CCc3ccccc32)CC1 | HRH1 | binding | – | – | kon | 567000 M⁻¹ s⁻¹
CCS(=O)(=O)Nc1ccc2c(c1)/C(=C(/Nc1ccc(CN3CCCCC3)cc1)c1ccccc1)C(=O)N2 | PKN1 | enzyme activity, inhibitor | – | 1 µM | activity vs control | 1%
CCOC(=O)C1CSc2[nH]c(=O)sc2C1c1cn(-c2ccccc2)nc1-c1ccc(OC)cc1 (stereo not shown) | CA9 | enzyme activity, inhibitor | – | 10 nM | inhibition | 21.5%
O=C(Nc1cc(F)ccc1[N+](=O)[O-])c1cc(Cl)ccc1O | MAOB | enzyme activity, inhibitor | – | 1 µM, 20 min | inhibition | 6%
COc1cc(NC(C)=O)c(Cl)cc1C(=O)Nc1nccs1 | Endothelin receptor type B (EDNRB, Homo sapiens, UniProt P24530) | cell-free assay | – | 10 µM | inhibition | -13.1%
N=C(N)NCCC[C@H](NC(=O)[C@H](CC(=O)O)NC(=O)[C@H](Cc1c[nH]c2ccccc12)NC(=O)[C@H](CCCNC(=N)N)NC(=O)[C@@H](N)Cc1ccccc1)C(=O)N[C@@H](Cc1ccccc1)C(=O)NCC(=O)O | Melanocortin receptor 5 (Mus musculus, UniProt P41149) | cAMP, agonist | HEK293 | – | Emax | 90%
N#CC1CSc2[nH]c(=O)sc2C1c1cn(-c2ccccc2)nc1-c1ccc(Br)cc1 (stereo not shown) | CA9 | enzyme activity, inhibitor | – | 1 µM | inhibition | 74.5%
N=C(CCl)NCCC[C@H](NC(=O)c1ccc(-c2ccccc2)cc1)c1nn[nH]n1 | PADI4 | enzyme activity, inhibitor | – | – | kinact/KI | 398 M⁻¹ s⁻¹
COc1cc([N+](=O)[O-])ccc1NC(=O)c1ccccc1O | MAOB | enzyme activity, inhibitor | – | 1 µM, 20 min | inhibition | 7%
CC(C)(O)[C@H]1CC[C@H](Nc2ccc3ncc(-c4cccc(C(F)(F)F)c4)n3n2)CC1 | Receptor-interacting serine/threonine-protein kinase 3 (RIPK3, Homo sapiens, UniProt Q9Y572) | enzyme activity, inhibitor | – | 1 µM | remaining activity | 80.6%
CCOC(=O)C1CSc2[nH]c(=O)sc2C1c1cn(-c2ccccc2)nc1-c1ccc(Br)cc1 (stereo not shown) | CA9 | enzyme activity, inhibitor | – | 10 µM | inhibition | 80.5%
O=C(Nc1ccc(N2C(=O)c3ccccc3C2=O)c(Cl)c1)c1ncccc1Cl | Metabotropic glutamate receptor 1 (GRM1, Homo sapiens, UniProt Q13255) | calcium signal, positive allosteric modulator | T-REx-293 | – | Emax | 102%
O=C(Nc1ccc([N+](=O)[O-])cc1Cl)c1cc2ccccc2cc1O | MAOB | enzyme activity, inhibitor | – | 1 µM, 20 min | inhibition | 48%
CNc1nccc(-c2cccnc2Oc2cc(C(=O)Nc3cccc(C(F)(F)F)c3)ccc2C)n1 | PKN1 | enzyme activity, inhibitor | – | 1 µM | activity vs control | 88%
CC(C)(C)n1nnc([C@H](CCCNC(=N)CF)NC(=O)c2ccccc2C(=O)O)n1 | PADI4 | enzyme activity, inhibitor | – | – | kinact/KI | 432 M⁻¹ s⁻¹
Nc1ccc(O)c(C(=O)Nc2ccccc2)c1 | MAOB | enzyme activity, inhibitor | – | 1 µM, 20 min | inhibition | 11%
N=C(CF)NCCC[C@H](NC(=O)c1ccccc1C(=O)O)c1nn[nH]n1 | PADI4 | enzyme activity, inhibitor | – | – | kinact/KI | 780 M⁻¹ s⁻¹
O=C(Nc1ccc([N+](=O)[O-])cc1Cl)c1ccc2c(c1)OCO2 | MAOB | enzyme activity, inhibitor | – | 1 µM, 20 min | inhibition | 62%
CNC(=O)c1ccccc1Nc1nc(Nc2ccc3c(c2OC)CCC[C@H](N2CCN(CCO)CC2)C3)ncc1Cl | PKN1 | enzyme activity, inhibitor | – | 1 µM | activity vs control | 80%
O=C(Nc1ccccc1)c1cc(Cl)ccc1O | MAOB | enzyme activity, inhibitor | – | 1 µM, 20 min | inhibition | 44%
C=CC(=O)Nc1cccc(Oc2nc(Nc3ccc(N4CCN(C)CC4)cc3OC)ncc2Cl)c1 | PKN1 | enzyme activity, inhibitor | – | 1 µM | activity vs control | 84%
O=C(Nc1cccc(Cl)c1)c1ccc([N+](=O)[O-])cc1Cl | MAOB | enzyme activity, inhibitor | – | 1 µM, 20 min | inhibition | 36%
CN1CCC(C2c3ccccc3CCc3ccccc32)CC1 | HRH1 | binding | – | – | koff | 0.000475 s⁻¹
